In one data set the target is T1, Flt3 (Homo sapiens, UniProt P36888).
T1 sequence (P36888 27-993): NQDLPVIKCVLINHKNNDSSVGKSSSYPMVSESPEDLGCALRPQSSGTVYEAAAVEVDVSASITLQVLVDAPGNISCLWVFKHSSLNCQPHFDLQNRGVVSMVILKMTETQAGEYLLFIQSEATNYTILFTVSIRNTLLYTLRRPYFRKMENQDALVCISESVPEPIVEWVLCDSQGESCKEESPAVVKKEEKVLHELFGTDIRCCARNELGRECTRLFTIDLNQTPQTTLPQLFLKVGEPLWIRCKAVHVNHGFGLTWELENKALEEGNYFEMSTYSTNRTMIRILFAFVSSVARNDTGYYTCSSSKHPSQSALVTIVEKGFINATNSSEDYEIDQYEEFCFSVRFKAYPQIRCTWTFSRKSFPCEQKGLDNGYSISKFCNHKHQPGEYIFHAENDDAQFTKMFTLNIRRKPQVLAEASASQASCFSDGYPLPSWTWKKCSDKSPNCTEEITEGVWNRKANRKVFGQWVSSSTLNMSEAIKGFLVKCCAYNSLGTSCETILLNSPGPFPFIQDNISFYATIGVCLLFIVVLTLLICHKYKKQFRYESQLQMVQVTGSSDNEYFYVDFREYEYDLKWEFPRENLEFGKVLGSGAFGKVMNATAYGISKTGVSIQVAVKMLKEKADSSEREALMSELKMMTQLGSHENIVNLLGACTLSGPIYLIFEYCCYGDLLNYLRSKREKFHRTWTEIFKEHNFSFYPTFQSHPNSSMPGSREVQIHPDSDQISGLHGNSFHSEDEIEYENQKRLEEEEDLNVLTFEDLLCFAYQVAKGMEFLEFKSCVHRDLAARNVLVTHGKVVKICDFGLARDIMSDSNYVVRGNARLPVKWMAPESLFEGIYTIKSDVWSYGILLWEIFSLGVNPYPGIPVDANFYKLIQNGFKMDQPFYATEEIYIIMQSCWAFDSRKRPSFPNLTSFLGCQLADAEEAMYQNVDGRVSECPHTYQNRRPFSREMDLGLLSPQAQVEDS
Kind of data set: Kinase profiling screen, Flt3. It counts as biochemical. The following applies: 1 μM, in duplicate.

Another data set concerns the target Src(1-530) (Homo sapiens, UniProt P12931). Nature of the data set: Kinase profiling screen, Src. The following applies: 1 μM, in duplicate. It counts as biochemical.
In data set [1] the test system is MDM2-Luc exon-skipping reporter. Nature of the data set: MDM2-Luc triple exon-skipping luciferase reporter assay. It counts as cell-based. In outline: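 Stable cell line expressing the triple exon-skipping luciferase construct. Exon skipping induced by SF3B1-targeted splicing modulators switches on luciferase, so luminescence is the read-out. The assay was used to screen a library of 830 known drugs and 4359 bioactive compounds.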

A further data set can be described thus: Solubility. Conditions: data not shown. The format is physicochemical.
The target in another data set is CLK1 (Homo sapiens, UniProt P49759). Nature of the data set: CLK1 biochemical enzyme inhibition. The following applies: screened for CLK1 activity, data not shown.
For a further data set, the target named is Plk1 (Homo sapiens, UniProt P53350). Kind of data set: Kinase profiling screen, Plk1. The following applies: 1 μM, in duplicate. The format is biochemical.
The target of the next data set is CDK4 (Homo sapiens, UniProt P11802). Nature of the data set: CDK4 biochemical enzyme inhibition. The following applies: read-out: CDK4 IC50.
Another data set has as its target CLK2 (Homo sapiens, UniProt P49760). Kind of data set: CLK2 biochemical enzyme inhibition. Conditions: 20 versus its enantiomer 21.

Entries after “also recorded” stand apart in the source; their conditions may differ.

Sequence of Src(1-530) (P12931 1-530): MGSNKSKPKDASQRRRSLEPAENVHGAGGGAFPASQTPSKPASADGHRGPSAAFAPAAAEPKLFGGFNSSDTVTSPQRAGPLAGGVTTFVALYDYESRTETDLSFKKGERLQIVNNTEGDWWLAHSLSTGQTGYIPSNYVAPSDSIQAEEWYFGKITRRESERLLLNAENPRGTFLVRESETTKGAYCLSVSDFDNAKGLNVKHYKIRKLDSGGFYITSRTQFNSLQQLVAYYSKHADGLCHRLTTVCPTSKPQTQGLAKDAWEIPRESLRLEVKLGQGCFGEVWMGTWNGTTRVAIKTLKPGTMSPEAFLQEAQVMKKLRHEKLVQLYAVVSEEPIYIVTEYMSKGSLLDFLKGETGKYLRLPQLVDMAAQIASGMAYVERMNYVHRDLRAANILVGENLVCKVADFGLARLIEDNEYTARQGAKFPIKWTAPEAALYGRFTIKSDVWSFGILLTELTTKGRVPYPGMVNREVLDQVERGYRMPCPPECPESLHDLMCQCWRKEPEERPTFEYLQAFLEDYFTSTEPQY
Sequence of Plk1 (P53350 whole entry): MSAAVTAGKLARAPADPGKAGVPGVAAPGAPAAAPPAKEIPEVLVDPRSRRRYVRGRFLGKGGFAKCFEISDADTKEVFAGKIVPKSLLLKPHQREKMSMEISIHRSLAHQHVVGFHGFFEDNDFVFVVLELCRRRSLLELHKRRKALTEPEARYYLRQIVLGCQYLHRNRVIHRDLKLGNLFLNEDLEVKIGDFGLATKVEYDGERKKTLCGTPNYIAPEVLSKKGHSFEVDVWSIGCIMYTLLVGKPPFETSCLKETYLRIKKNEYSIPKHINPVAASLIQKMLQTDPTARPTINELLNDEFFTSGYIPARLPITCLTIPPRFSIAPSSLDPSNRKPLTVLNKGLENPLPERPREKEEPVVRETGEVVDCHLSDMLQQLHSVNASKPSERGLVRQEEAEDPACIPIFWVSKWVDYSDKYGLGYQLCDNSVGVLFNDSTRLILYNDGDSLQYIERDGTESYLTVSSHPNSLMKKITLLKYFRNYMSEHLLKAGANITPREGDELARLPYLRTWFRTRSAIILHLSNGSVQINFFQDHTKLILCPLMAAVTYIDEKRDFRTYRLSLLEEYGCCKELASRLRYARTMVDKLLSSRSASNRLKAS
Sequence of CLK2 (P49760 whole entry): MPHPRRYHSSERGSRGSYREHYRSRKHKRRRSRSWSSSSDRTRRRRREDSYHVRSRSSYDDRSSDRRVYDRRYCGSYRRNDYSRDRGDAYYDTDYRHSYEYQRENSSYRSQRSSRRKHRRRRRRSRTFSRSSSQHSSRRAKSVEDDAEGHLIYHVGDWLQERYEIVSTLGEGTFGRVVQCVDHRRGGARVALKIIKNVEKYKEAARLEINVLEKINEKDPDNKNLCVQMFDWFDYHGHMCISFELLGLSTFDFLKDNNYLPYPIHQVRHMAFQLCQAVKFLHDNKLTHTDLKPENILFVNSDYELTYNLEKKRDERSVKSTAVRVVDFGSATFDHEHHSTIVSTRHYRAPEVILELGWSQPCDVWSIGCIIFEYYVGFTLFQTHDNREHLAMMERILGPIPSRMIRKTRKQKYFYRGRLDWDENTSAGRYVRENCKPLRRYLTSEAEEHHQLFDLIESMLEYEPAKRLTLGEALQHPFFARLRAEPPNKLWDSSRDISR
Sequence of CLK1 (P49759 whole entry): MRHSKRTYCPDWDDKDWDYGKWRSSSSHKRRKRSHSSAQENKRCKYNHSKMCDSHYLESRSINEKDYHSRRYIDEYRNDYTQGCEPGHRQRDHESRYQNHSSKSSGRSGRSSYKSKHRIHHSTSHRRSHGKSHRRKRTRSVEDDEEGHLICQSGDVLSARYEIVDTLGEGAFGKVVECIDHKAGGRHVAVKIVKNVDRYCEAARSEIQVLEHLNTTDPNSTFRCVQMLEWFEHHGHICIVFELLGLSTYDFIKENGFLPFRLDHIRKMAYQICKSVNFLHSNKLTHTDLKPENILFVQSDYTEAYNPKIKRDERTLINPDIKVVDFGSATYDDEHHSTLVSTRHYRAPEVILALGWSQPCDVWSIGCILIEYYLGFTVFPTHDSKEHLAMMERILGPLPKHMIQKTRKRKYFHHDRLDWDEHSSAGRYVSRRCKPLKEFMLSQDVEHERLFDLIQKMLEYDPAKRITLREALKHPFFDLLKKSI
Sequence of CDK4 (P11802 whole entry): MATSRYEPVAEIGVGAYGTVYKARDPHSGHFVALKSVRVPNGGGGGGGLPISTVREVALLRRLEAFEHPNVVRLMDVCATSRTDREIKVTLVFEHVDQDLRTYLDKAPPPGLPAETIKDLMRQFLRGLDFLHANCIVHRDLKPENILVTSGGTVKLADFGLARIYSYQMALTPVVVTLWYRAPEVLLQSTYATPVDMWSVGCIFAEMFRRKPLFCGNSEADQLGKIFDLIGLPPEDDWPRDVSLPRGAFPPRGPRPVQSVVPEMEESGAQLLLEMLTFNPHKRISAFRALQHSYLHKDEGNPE
Sequence of CDK4 (P30281 whole entry partner): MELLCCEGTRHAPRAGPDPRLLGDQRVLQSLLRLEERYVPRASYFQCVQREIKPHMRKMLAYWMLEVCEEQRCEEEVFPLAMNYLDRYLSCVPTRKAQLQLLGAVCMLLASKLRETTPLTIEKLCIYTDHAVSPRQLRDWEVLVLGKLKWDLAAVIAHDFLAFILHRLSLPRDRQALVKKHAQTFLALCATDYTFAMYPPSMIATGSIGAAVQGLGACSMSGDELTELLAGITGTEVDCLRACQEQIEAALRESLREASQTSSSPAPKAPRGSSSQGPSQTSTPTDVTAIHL

In the case of `CC(C)n1cnc2c(Nc3cccc(Cl)c3)nc(N[C@@H]3CCCC[C@@H]3N)nc21` [Compound 9], at Flt3, the “off-target activity against Flt3” value is listed as “some significant off-target activity”. On Src(1-530), the “off-target activity against Src(1-530)” value is “some significant off-target activity”. Moreover, the “activity in the MDM2-Luc assay” value in data set [1] is on record as “strong luciferase response”.

Take `CC(C)n1cnc2c(Nc3cccc(Cl)c3)nc(N[C@H]3CCCC[C@H]3N)nc21` [Compound 10]: in data set [1], the “activity in the MDM2-Luc assay” value is listed as “strong luciferase response”.

For `CC(C)n1ccc2c(Nc3cccc(Cl)c3)nc(N[C@H]3CCCC[C@H]3N)nc21` [Compound 11], the “activity in the MDM2-Luc assay at 10 μM” value in data set [1] is recorded as “completely abrogated all activity”.

As for `CCn1cnc2c(Nc3cccc(Cl)c3)nc(N[C@@H]3CCCC[C@@H]3NC(C)=O)nc21` [Compound 12], in data set [1], the “activity in the MDM2-Luc assay at 10 μM” value is “completely abrogated all activity”.

Turning to `COCCNc1nc(Nc2cccc(Cl)c2)c2ncn(C(C)C)c2n1` [Compound 13], the “solubility” value in the data set “Solubility” is “very poor solubility”. Also, the “activity in the CLK assay” value on CLK1 was “active”. In addition, the “activity in the MDM2-Luc assay” value in data set [1] was “dramatically reduced activity”.

On to `CC(C)n1cnc2c(Nc3cc(N)cc(Cl)c3)nc(N[C@@H]3CCCC[C@@H]3N)nc21` [Compound 14], for which the “off-target activity against Flt3” value at Flt3 is “off-target activity”. Besides, the “off-target activity against Src(1-530)” value on Src(1-530) is listed as “off-target activity”. Moreover, on Plk1, the “off-target activity against Plk1” value is “off-target activity”. In addition, the “activity in the MDM2-Luc assay” value in data set [1] was “strong MDM2-Luc activity; also recorded: strong luciferase response”.

Regarding `CC(=O)Nc1cc(Cl)cc(Nc2nc(N[C@@H]3CCCC[C@@H]3N)nc3c2ncn3C(C)C)c1` [Compound 15], the “activity in the MDM2-Luc assay” value in data set [1] is listed as “strong MDM2-Luc activity; also recorded: strong luciferase response”.

For `CC(=O)Nc1cc(Cl)cc(Nc2nc(N[C@@H]3CCCC[C@@H]3N)nc3c2ncn3C(C)C)c1` [Compound 18], the IC50 on CDK4 was 611 nM.

As for `CC(C)n1cnc2c(Nc3cc(N)cc(Cl)c3)nc(N[C@H]3CCCC[C@@H]3N)nc21` [Compound 20], the “potency difference between enantiomers for CLK2” value at CLK2 was more than 10 fold.

Regarding `COC(=O)c1c(/C(C#N)=C\N)c2ccc(Cl)c(Cl)c2n1C` [KH-CB19, reference compound], the “activity in the MDM2-Luc assay” value in data set [1] is listed as “modest activity; also recorded: barely passes the minimal hit criteria”.

For `COc1ccc2c(C)nc(Nc3nc(C)c(C)c(O)n3)nc2c1` [Madrasin, reference compound], in data set [1], the “activity in the MDM2-Luc assay at 10 μM” value was “neither compound showed significant activity”.

For the origin of these results see paper PMC5295499 (Bioorganic & medicinal chemistry letters, 2016).
